MrgX1 PAM: allosterically activates human MrgX1 receptor signaling; AID 588675; hit rate 0.63% among 310,000; B-score at 10 µM; MrgX1-HEK293, Fluo-4 calcium flux, FDSS; active compounds read high;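 active = plate-corrected calcium response at least 3 library SD above typical, normal starting fluorescence, not activating the receptor alone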;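 also: compound read alongside a low EC10 to EC30 dose of BAM8-22 agonist; peak minus trough fluorescence over baseline measured at the second addition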
Target sequence (Q96LB2 whole entry, looked up): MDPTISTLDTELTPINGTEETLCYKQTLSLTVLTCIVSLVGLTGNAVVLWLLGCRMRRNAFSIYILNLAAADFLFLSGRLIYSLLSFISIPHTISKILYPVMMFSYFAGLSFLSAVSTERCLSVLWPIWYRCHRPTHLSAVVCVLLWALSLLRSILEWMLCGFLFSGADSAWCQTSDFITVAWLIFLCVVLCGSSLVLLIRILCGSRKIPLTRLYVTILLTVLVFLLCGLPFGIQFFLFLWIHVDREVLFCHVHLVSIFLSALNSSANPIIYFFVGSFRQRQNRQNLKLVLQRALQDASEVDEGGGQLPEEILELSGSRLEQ
MrgX1 antagonist: human MrgX1 receptor antagonism, primary screen. B-score at 10 µM. hit rate 1.3% among 310,000. MRGX1-HEK293 calcium flux, Fluo-4, BAM8-22 antagonism; active compounds read low;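 active = calcium-response B-score plate-corrected more than 3 library SD below zero, starting fluorescence within 5 deviations, no agonist response on first addition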;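 also: peak minus trough fluorescence over baseline after final BAM8-22 challenge near maximal dose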
RGS4 inh: inhibitors of human RGS4 | P49798 | HEK293 M3R/RGS4 inducible, Fluo-4 calcium flux; active compounds read high; triggered by carbachol at its EC20 | B-score at 10 µM | hit rate 0.45% among 310,000;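 active = B-score, a plate-corrected calcium signal, over three deviations above library mean, with baseline fluorescence within five deviations of library mean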;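 also: RGS4 expression induced by doxycycline in cells with stable M3 receptor; B-score is computed from the integrated fluorescence ratio over baseline after carbachol; higher B-score means a larger calcium signal and so more RGS4 inhibition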
Target sequence (P49798 whole entry, looked up): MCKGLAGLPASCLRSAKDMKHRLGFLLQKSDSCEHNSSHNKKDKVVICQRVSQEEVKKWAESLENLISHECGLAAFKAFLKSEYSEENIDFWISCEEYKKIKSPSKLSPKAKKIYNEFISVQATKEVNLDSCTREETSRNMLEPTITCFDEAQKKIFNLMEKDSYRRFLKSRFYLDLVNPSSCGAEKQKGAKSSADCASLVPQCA
RGS4 pot: potentiators or activators of RGS4. hit rate 0.92% among 310,000. B-score at 10 µM. HEK293 M3R/inducible RGS4, carbachol calcium flux Fluo4; active compounds read low;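 active = B-score of the integrated calcium signal more than 4 SD below the library mean, with starting fluorescence not abnormally high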;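 also: negative B-score means reduced calcium response which marks RGS4 activation or potentiation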
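Detection: kinetic calcium fluorescence imaging with Fluo4-AM dye, 2 µM / Material: HEK293 cells with stable M3R and inducible RGS4 / Schedule: recording 10 s baseline at 1 Hz, 100 s post-agonist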
MrgX1 ag: activates human MrgX1 receptor signaling | Q96LB2 | MrgX1-HEK293 cells, Fluo-4 calcium fluorescence, agonist mode; active compounds read high | B-score at 10 µM | hit rate 0.44% among 310,000;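 active = calcium response B-score plate-corrected fluorescence ratio at least 3 library SD, with starting fluorescence B-score inside 5 SD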
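Material: HEK293 cells stably expressing human MrgX1 receptor | Quantity: 15,000 cells per well | Times: Cells plated overnight, dye loaded 0.5 h 37 °C, 0.5 h room temperature | Measured by: Kinetic Fluo-4 NW fluorescence of intracellular calcium | Control set: Positive and negative controls per plate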
MrgX1 ant reconf: confirmation of human MrgX1 receptor antagonists | shares compounds with MrgX1 antagonist | MrgX1-HEK293, BAM8-22 calcium flux, Fluo-4; active compounds read low | remaining BAM8-22 calcium response % of control (active compounds read low), % at 10 µM | hit rate 19% among 2,300 | AID 602420;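 active = remaining agonist calcium response no higher than 100% minus 3 SD of agonist-only control wells, with starting fluorescence near control levels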;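 also: agonist BAM8-22 given at a near maximal EC90 to ECmax level; peak minus minimum fluorescence divided by baseline after agonist addition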
HEK293 Ca flux: counter-screen for MrgX1 antagonists: effect in parental HEK293 cells; shares compounds with MrgX1 antagonist; Fluo-4 calcium fluorescence, FDSS; fluorescence ratio F(max-min)/F0 at 10 µM; hit rate 2% among 4,000; AID 624111;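 active = duplicate-averaged calcium fluorescence ratio at least three times the standard deviation of buffer wells, a nonspecific response in parental cells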
HEK293 Ca counter: activity in parental HEK293 cells without MrgX1 | shares compounds with MrgX1 antagonist | parental HEK293 calcium flux, Fluo-4 fluorescence ratio; active compounds read high | fluorescence ratio F(max-min)/F0 at 10 µM | hit rate 0.4% among 4,000 | AID 624114;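 active = calcium fluorescence ratio, averaged over duplicates, at least 3 SD of the buffer-well ratio, meaning a nonspecific response in receptor-free cells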;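 also: untransfected parental HEK293 lacking MrgX1 used as counterscreen for MrgX1 allosteric activators; fluorescence change taken during the second addition on a kinetic imager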
HEK293 Ca cntr2: activity in parental HEK293 cells lacking MrgX1 receptor | shares compounds with MrgX1 antagonist | Fluo-4 calcium fluorescence (FDSS); active compounds read high | fluorescence ratio F(max-min)/F0 at 10 µM | hit rate 8.7% among 4,000;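 active = calcium fluorescence ratio at least three times the spread of buffer wells, meaning a non-specific response in parental cells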
Starred values were filed as active, the others as inactive; i = inactive; x = not tested or not shown. This is a sample that favours compounds with a hit; in the whole collection about 3.5% have one here.

SMILES	MrgX1 PAM	MrgX1 antagonist	RGS4 inh	RGS4 pot	MrgX1 ag	MrgX1 ant reconf	HEK293 Ca flux	HEK293 Ca counter	HEK293 Ca cntr2
Cc1nn(-c2ccccc2)c(C)c1NC(=O)COc1ccc(Br)cc1Cl	i	i	i	i	i	x	x	x	x
CCOC(=O)C1CCN(C(=O)CCCOc2ccccc2)CC1	i	i	i	i	i	x	x	x	x
CC(/C=N\NC(=O)Cn1c(C)nc2ccccc21)=C\c1ccccc1	i	-11*	i	i	i	i	i	i	i
CSc1cccc(NC(=S)N(CCC(C)C)C2CCN(C(C)=O)CC2)c1	i	i	i	i	i	x	x	x	x
COc1ccc(C(=O)Nc2ccnn2C2CCN(Cc3cnn(C)c3)CC2)cc1	i	i	i	i	i	x	x	x	x
CN(C)CCn1c2c(c(SCC(=O)N3CCc4ccccc43)nc1=O)CCCC2	i	i	i	i	i	x	x	x	x
COC(=O)[C@@H]1C[C@@]2(Br)c3ccccc3N(S(=O)(=O)c3ccccc3)[C@H]2N1C(=O)OC	i	-6*	i	i	i	i	i	i	61*
COc1ccc(-c2nc(/C=C3\C(C)=Nc4ccccc43)c(O)o2)cc1	i	-4.8*	i	i	i	59%*	i	i	i
c1ccc2c(c1)CCN(c1nc(CN3CCOCC3)nc3sc4c(c13)CCCC4)C2	i	i	i	i	i	x	x	x	x
O=C(CSc1nc2ccccc2s1)NCC1CCCO1 (centres undefined)	i	-5.9*	i	i	i	i	i	i	i
O=C(CCNC(=O)C1CCN(S(=O)(=O)c2ccccc2)CC1)NCc1ccccc1Cl	i	i	i	i	i	x	x	x	x
CCOC(=O)Cc1csc(NC(=O)c2sc3nc4cc(C)ccc4cc3c2N)n1	i	-6.4*	i	i	i	i	i	i	i
COC(=O)CCCC(=O)N1CCCC(CCC(=O)NCc2ccc(F)c(F)c2)C1 (centres undefined)	i	i	i	i	i	x	x	x	x
O=C(c1cc(COc2cccc3cnccc23)on1)N1CCC(c2ccccc2Cl)C1 (centres undefined)	i	-4.6*	i	i	i	i	i	i	i
CCOC(=O)c1sc(NC(=O)CSc2nc(C)cc(C)c2C#N)c(C#N)c1C	i	-7.3*	i	i	i	i	i	i	i
CCN(Cc1ccccc1)S(=O)(=O)c1ccc2oc(C(=O)O)c(C)c2c1	i	-5.2*	i	i	i	i	i	i	i
O=C(NCc1ccc2c(c1)OCO2)c1ccc(S(=O)(=O)N2CCCCC2)cc1	i	i	i	i	i	x	x	x	x
CC(C)Cc1nnc(NC(=O)CCC(=O)NC2CCCc3ccccc32)s1 (centres undefined)	i	-5.2*	i	i	i	i	i	i	i
COc1cc(CNn2cn[nH]c2=S)ccc1OCC(=O)NC(C)(C)C	i	-4.6*	i	i	i	i	i	i	i
CCOCCc1nnc(NC(=O)CCS(=O)(=O)c2ccccc2)s1	i	i	i	i	i	x	x	x	x
CC1(C)CC(O)C(C(O)c2cccc([N+](=O)[O-])c2)C(C)(C)N1 (centres undefined)	i	i	i	i	i	x	x	x	x
Cc1nc(N2CCCCCC2)c2ccccc2n1	i	-4.7*	i	i	i	i	i	i	i
CC1CN(C(=O)CS(=O)(=O)Cc2ccc(Cl)cc2)CC(C)O1 (centres undefined)	i	-4.8*	i	i	i	i	i	i	i
COC(=O)c1ccc(C(=O)OC)c(NC(=O)CCC(=O)O)c1	i	i	i	i	i	x	x	x	x
CC(=O)N=c1sccn1CC(O)c1ccc(Br)cc1 (centres undefined)	i	i	i	i	i	x	x	x	x
SMILES	MrgX1 PAM	MrgX1 antagonist	RGS4 inh	RGS4 pot	MrgX1 ag	MrgX1 ant reconf	HEK293 Ca flux	HEK293 Ca counter	HEK293 Ca cntr2
CCOC(=O)N1CCN(S(=O)(=O)c2ccc(C(=O)N(CCCN(C)C)c3nc4c(C)c(C)ccc4s3)cc2)CC1	i	i	i	i	i	x	x	x	x
COc1ccc(C(=O)CC(=O)c2ccccc2)cc1	i	i	i	i	i	x	x	x	x
CC1(C)C2CCC(C2)C1(C)NC(=O)CN1CCOCC1 (centres undefined)	i	-10*	x	x	i	i	i	i	i
FC(F)(F)c1ccccc1NC(=S)N1CCN(Cc2ccc3c(c2)OCO3)CC1	i	-7.4*	i	i	i	i	i	i	i
O=c1oc2ccccc2c2c1SC(C(F)(F)F)C2 (centres undefined)	i	-5.1*	i	i	i	76%*	i	i	i
COc1ccc(OCc2nc3ccc(S(=O)(=O)Nc4ccccc4Cl)cc3[nH]2)cc1	i	-6.1*	i	i	i	i	i	i	i
COc1ccc(OC)c(-c2nc(C(=O)NCC3CCCO3)cc3c2[nH]c2ccccc23)c1 (centres undefined)	i	i	i	i	i	x	x	x	x
COc1cc(OC)c(C(=O)Nc2ccncc2)cc1OC	i	i	i	i	i	x	x	x	x
O=C(COc1ncnc2ccccc12)Nc1ccccc1[N+](=O)[O-]	i	i	i	i	i	x	x	x	x
CN(C)CCNc1nc(-c2ccco2)c2c(c1C#N)CC(C)(C)OC2	i	i	i	i	i	x	x	x	x
Cc1ccc(C(=O)Nc2nccs2)cc1	i	-5.3*	i	i	i	i	i	i	i
CCCc1c(C(=O)N/N=C/c2cccnc2)nnn1-c1nonc1N	i	i	i	i	i	x	x	x	x
CC(=O)N1CCCc2cc(S(=O)(=O)Nc3ccccc3C)ccc21	i	i	i	i	i	x	x	x	x
CC(C)(C)NC(=O)c1cccc(NC(=O)c2ccc3c(c2)C(=O)N(C(C)(C)C)C3=O)c1	i	-11*	i	-7.1*	i	79%*	i	i	i

Source: PubChem
